Consider ten compounds from ChEMBL document CHEMBL3112444, “Synthesis and anticancer activity of focused compound libraries from the natural product lead, oroidin” (2014).

Molecules are shown by their SMILES. A value given as a limit tells only on which side of the number the result lay.

Assay [1] is described as follows: Cytotoxicity against human U87 cells assessed as growth inhibition at 25 uM after 72 hrs by MTT assay relative to control. The class given is functional, U-87MG ATCC. The following applies: U-87 MG, read-out: GI. The gist of the method:
(§1)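 Cells in logarithmic growth kept in DMEM with 10% FBS, 10 mM sodium bicarbonate, penicillin 100 IU/mL, glutamine 4 mM, at 37 °C under 5% CO2. Plated in duplicate at 2500–4000 cells/well. Compound (30 mM DMSO stock) added 24 h after plating. MTT read at 540 nm after 72 h exposure.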

Assay [2] is described as follows: Cytotoxicity against mouse SMA cells assessed as growth inhibition at 25 uM after 72 hrs by MTT assay relative to control. Conditions: read-out: GI. The class given is functional. The method, boiled down:
as §1

The nature of assay [3]: Cytotoxicity against human MIA cells assessed as growth inhibition at 25 uM after 72 hrs by MTT assay relative to control. The class given is functional. The following applies: read-out: GI. The gist of the method:
as §1

A short description of assay [4]: Cytotoxicity against human SJ-G2 cells assessed as growth inhibition at 25 uM after 72 hrs by MTT assay relative to control. The following applies: SJ-G2, 72 h, read-out: GI. The class given is functional. The method, boiled down:
as §1
Background: Tetrazolium assays rely on reduction of a dye to a coloured formazan, in cell work by metabolically active cells.

Assay [5] can be described thus: Cytotoxicity against human BE(2)-C cells assessed as growth inhibition at 25 uM after 72 hrs by MTT assay relative to control. It is filed as functional. The following applies: read-out: GI. The method, boiled down: as §1
Assay [6] concerns DU-145. As to the kind of experiment: Cytotoxicity against human DU145 cells assessed as growth inhibition at 25 uM after 72 hrs by MTT assay relative to control. Conditions: DU-145, 72 h, read-out: GI. The class given is functional. The method, boiled down: as §1
In assay [7] the test system is A-431. Put plainly: Cytotoxicity against human A431 cells assessed as growth inhibition at 25 uM after 72 hrs by MTT assay relative to control. It is filed as functional. The following applies: A-431, 72 h, read-out: GI. The method, boiled down:
as §1

A short description of assay [8]: Cytotoxicity against human H460 cells assessed as growth inhibition at 25 uM after 72 hrs by MTT assay relative to control. The following applies: NCI-H460, 72 h, read-out: GI. It is filed as functional. The gist of the method: as §1
The test system of assay [9] is A2780. Put plainly: Cytotoxicity against human A2780 cells assessed as growth inhibition at 25 uM after 72 hrs by MTT assay relative to control. The class given is functional. Conditions: A2780, 72 h, read-out: GI. The gist of the method:
as §1

Assay [10] relates to MCF7. As to the kind of experiment: Cytotoxicity against human MCF7 cells assessed as growth inhibition at 25 uM after 72 hrs by MTT assay relative to control. The class given is functional. Conditions: MCF7, 72 h, read-out: GI. The method, boiled down: as §1
In assay [11] the test system is SW480. As to the kind of experiment: Cytotoxicity against human SW480 cells assessed as growth inhibition at 25 uM after 72 hrs by MTT assay relative to control. It is filed as functional. Conditions: SW480, 72 h, read-out: GI. The method, boiled down:
as §1

The test system of assay [12] is HT-29. Put plainly: Cytotoxicity against human HT-29 cells assessed as growth inhibition at 25 uM after 72 hrs by MTT assay relative to control. It is filed as functional. The following applies: HT-29, 72 h, read-out: GI. The gist of the method:
as §1

Assay [13] is described as follows: Cytotoxicity against human U87 cells assessed as growth inhibition after 72 hrs by MTT assay. The following applies: U-87 MG. It is filed as functional, U-87MG ATCC. The method, boiled down: as §1
Assay [14] can be described thus: Cytotoxicity against mouse SMA cells assessed as growth inhibition after 72 hrs by MTT assay. The class given is functional. The gist of the method: as §1
A short description of assay [15]: Cytotoxicity against human SJ-G2 cells assessed as growth inhibition after 72 hrs by MTT assay. It is filed as functional. Conditions: SJ-G2, 72 h. The method, boiled down: as §1
Assay [16] in a line: Cytotoxicity against human MIA cells assessed as growth inhibition after 72 hrs by MTT assay. It is filed as functional. The gist of the method: as §1
Assay [17] can be described thus: Cytotoxicity against human BE(2)-C cells assessed as growth inhibition after 72 hrs by MTT assay. It is filed as functional. The gist of the method:
as §1

For assay [18], the system named is DU-145. Put plainly: Cytotoxicity against human DU145 cells assessed as growth inhibition after 72 hrs by MTT assay. The class given is functional. The following applies: DU-145, 72 h. The gist of the method:
as §1

Assay [19] in a line: Cytotoxicity against human H460 cells assessed as growth inhibition after 72 hrs by MTT assay. It is filed as functional. The following applies: NCI-H460, 72 h. The method, boiled down: as §1
Assay [20] relates to A-431. Put plainly: Cytotoxicity against human A431 cells assessed as growth inhibition after 72 hrs by MTT assay. It is filed as functional. The following applies: A-431, 72 h. The method, boiled down: as §1
Assay [21] relates to A2780. Put plainly: Cytotoxicity against human A2780 cells assessed as growth inhibition after 72 hrs by MTT assay. The following applies: A2780, 72 h. It is filed as functional. The method, boiled down:
as §1

In assay [22] the test system is MCF7. As to the kind of experiment: Cytotoxicity against human MCF7 cells assessed as growth inhibition after 72 hrs by MTT assay. It is filed as functional. The following applies: MCF7, 72 h. The method, boiled down: as §1
The subject of assay [23] is SW480. As to the kind of experiment: Cytotoxicity against human SW480 cells assessed as growth inhibition after 72 hrs by MTT assay. It is filed as functional. The following applies: SW480, 72 h. The gist of the method: as §1
The test system of assay [24] is HT-29. As to the kind of experiment: Cytotoxicity against human HT-29 cells assessed as growth inhibition after 72 hrs by MTT assay. It is filed as functional. The following applies: HT-29, 72 h. The gist of the method: as §1

On to `O=C(NCCCCc1ccccc1)c1ccc[nH]1`, for which the inhibition of growth at 25 µM in assay [1] is less than 0%; in assay [2], 6%; in [3], 15%; in assay [4] it was 8%; in [5], less than 0%; in the assay with DU-145 [6], 10%. Also, the inhibition of growth at 25 µM is 12% in the assay on A-431 [7]; 11% in [8]; 13% in the assay with A2780 [9]; 23% in the assay with MCF7 [10]; less than 0% in the assay on SW480 [11]; 16% with HT-29 [12].

Regarding `O=C(NCCCc1ccccc1)c1ccc[nH]1`, the inhibition of growth at 25 µM in [1] was 11%; in assay [2], 8%; in [3], 10%; in assay [4] it was 0%; in assay [5], less than 0%; in the assay on DU-145 [6], less than 0%. The inhibition of growth at 25 µM with A-431 [7] came to 1%; in [8] it was 13%; with A2780 [9], 10%; in the assay with MCF7 [10], 21%; with SW480 [11], 7%; with HT-29 [12], 16%.

Take `O=C(NCc1ccc(-c2ccccc2)cc1)c1ccc[nH]1`: the GI50 (commonly the concentration giving 50% growth inhibition) in assay [13] was 11 µM; in assay [14], 21 µM; in assay [15], more than 50 µM; in assay [16], 6.5 µM; in assay [17], 11 µM; in the assay with DU-145 [18], 6.5 µM. In addition, the 50% growth inhibitory concentration (GI50) in [19] is more than 50 µM; in the assay with A-431 [20] it was 5.8 µM; in the assay on A2780 [21] it was 11 µM; with MCF7 [22] it was 5.7 µM; in the assay on SW480 [23] it was 4.3 µM; in the assay with HT-29 [24], 4.3 µM. Moreover, the inhibition of growth at 25 µM was found to be 77% in [1]; 53% in assay [2]; 74% in assay [3]; 33% in assay [4]; 72% in assay [5]; 87% in the assay on DU-145 [6]. Besides, the inhibition of growth at 25 µM stood at 81% in the assay on A-431 [7]; 59% in assay [8]; 58% with A2780 [9]; 79% in the assay with MCF7 [10]; 93% in the assay with SW480 [11]; 78% in the assay on HT-29 [12].

Take `O=C(NCc1ccc(-c2ccccc2)cc1)c1cc(Br)c(Br)[nH]1`: the 50% growth inhibitory concentration (GI50) in assay [13] is more than 50 µM; in [14], 17 µM; in assay [15], more than 50 µM; in [16], 3.4 µM; in assay [17], 4.2 µM; with DU-145 [18] it was 2.6 µM. The GI50 in assay [19] is 21 µM; with A-431 [20], 3.7 µM; in the assay with A2780 [21], 6.4 µM; in the assay with MCF7 [22], 3.1 µM; in the assay on SW480 [23], 2.4 µM; in the assay on HT-29 [24], 3.4 µM. The inhibition of growth at 25 µM in assay [1] is 58%; in [2], 59%; in assay [3], 82%; in assay [4] it was 17%; in [5], 57%; in the assay on DU-145 [6] it was 64%. Besides, the inhibition of growth at 25 µM was 90% in the assay on A-431 [7]; 61% in assay [8]; 66% in the assay on A2780 [9]; 70% in the assay on MCF7 [10]; 97% in the assay with SW480 [11]; 78% in the assay with HT-29 [12].

On to `O=C(NCCc1ccccc1)c1cc(Br)c(Br)[nH]1`, for which the inhibition of growth at 25 µM in [1] was less than 0%; in [2] it was 53%; in [3], 19%; in [4] it was 22%; in [5], 62%; in the assay on DU-145 [6] it was less than 0%. The inhibition of growth at 25 µM was 7% in the assay on A-431 [7]; 19% in assay [8]; 58% in the assay with A2780 [9]; 70% in the assay with MCF7 [10]; 1% in the assay with SW480 [11]; 46% in the assay on HT-29 [12].

With `O=C(NCCCc1ccccc1)c1cc(Br)c(Br)[nH]1`, the inhibition of growth at 25 µM was less than 0% in assay [1]; 45% in [2]; 21% in [3]; 8% in [4]; less than 0% in assay [5]; less than 0% in the assay with DU-145 [6]. In addition, the inhibition of growth at 25 µM in the assay on A-431 [7] was 5%; in assay [8] it was 25%; in the assay with A2780 [9] it was 48%; in the assay on MCF7 [10], 63%; in the assay with SW480 [11] it was less than 0%; with HT-29 [12], 41%.

In the case of `O=C(NCCCCc1ccccc1)c1cc(Br)c(Br)[nH]1`, the inhibition of growth at 25 µM in assay [1] was less than 0%; in assay [2] it was 40%; in assay [3], 34%; in assay [4], 14%; in assay [5], less than 0%; in the assay with DU-145 [6], 19%. In addition, the inhibition of growth at 25 µM with A-431 [7] was 24%; in [8] it was 17%; in the assay on A2780 [9] it was 56%; in the assay on MCF7 [10], 70%; with SW480 [11] it was less than 0%; with HT-29 [12] it was 41%.

In the case of `O=C(NCc1ccc(Cl)cc1)c1ccc[nH]1`, the inhibition of growth at 25 µM in assay [1] is 4%; in assay [2], 10%; in [3], 1%; in [4], less than 0%; in assay [5], less than 0%; with DU-145 [6], less than 0%. For the same compound, the inhibition of growth at 25 µM was less than 0% with A-431 [7]; less than 0% in assay [8]; 2% in the assay on A2780 [9]; 10% in the assay with MCF7 [10]; 4% in the assay on SW480 [11]; 10% with HT-29 [12].

`O=C(NCc1ccc(Cl)c(Cl)c1)c1ccc[nH]1`: the inhibition of growth at 25 µM in [1] was 4%; in assay [2], 17%; in [3], less than 0%; in assay [4] it was 11%; in assay [5], less than 0%; in the assay with DU-145 [6], less than 0%. Moreover, the inhibition of growth at 25 µM was 6% in the assay with A-431 [7]; 14% in assay [8]; 15% in the assay with A2780 [9]; 7% with MCF7 [10]; less than 0% in the assay on SW480 [11]; 14% in the assay with HT-29 [12].

Regarding `O=C(NCCc1ccccc1)c1ccc[nH]1`, the inhibition of growth at 25 µM in assay [1] is 9%; in [2], 7%; in assay [3], less than 0%; in assay [4], 2%; in assay [5], less than 0%; in the assay with DU-145 [6], 5%. Also, the inhibition of growth at 25 µM worked out at 5% with A-431 [7]; 5% in [8]; 6% in the assay on A2780 [9]; 7% with MCF7 [10]; 9% with SW480 [11]; 9% in the assay with HT-29 [12].
